Measured values published in ChEMBL document CHEMBL1145471, “Small molecule regulators of autophagy identified by an image-based high-throughput screen” (Proc Natl Acad Sci U S A, 2007).
Calls of active or inactive are those of the source. The calls are words filed in the database; no cut-off is given here.

Assays:
H4 [1] = assay: Decrease in FYVE-RFP+ vesicle intensity per cell in human H4 cells after 8 hrs relative to control; type: functional; set-up: concentration or dose not given beside the values
Outline: (§1)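 H4 cells stably expressing FYVE-RFP (H4-FYVE), grown in DMEM with 10% FBS, penicillin/streptomycin and 2 mM L-glutamine at 37°C, 5% CO2, seeded in 96-well plates and exposed to compound. Fixed in 4% paraformaldehyde, nuclei stained with 3 μg/ml DAPI, FYVE-RFP+ vesicles quantified by high-throughput fluorescence microscopy against DMSO control. Triplicate wells, mean ± SD.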

H4 [2] = assay: Increase in long-lived protein degradation in human H4 cells after 1 hr relative to control; type: functional; set-up: concentration or dose not given beside the values
H4 [3] = assay: Induction of light chain 3-GFP level in human H4 cells at 4.5 uM after 24 hrs by high throughput fluorescence microscopy relative to control; type: functional
Outline: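 H4 cells stably expressing LC3-GFP, grown in DMEM with 10% FBS, penicillin/streptomycin and 2 mM L-glutamine at 37°C, 5% CO2. Cells were seeded in 96-well plates and exposed to library compounds at 3–12 μM for 24 h, then fixed in 4% paraformaldehyde and stained with 3 μg/ml DAPI. LC3-GFP spot number, size and intensity were measured by high-throughput fluorescence microscopy and expressed relative to DMSO. Triplicates, mean ± SD.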

H4 [4] = assay: Increase in light chain 3-GFP+ autophagosome vesicle intensity per cell in human H4 cells at 4.5 uM after 24 hrs by high throughput fluorescence microscopy relative to control; type: functional
Outline: (§2)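 H4 cells stably expressing LC3-GFP were grown in DMEM with 10% FBS and 2 mM L-glutamine at 37°C, 5% CO2. They were exposed to each compound for 24 h, with DMSO as negative and rapamycin as positive control. Cells were then fixed in 4% paraformaldehyde and stained with 3 μg/ml DAPI. High-throughput fluorescence imaging scored LC3-GFP spot number, size and intensity, expressed relative to DMSO. Mean ± SD of triplicates; experiments repeated three times.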

H4 [5] = assay: Increase in light chain 3-GFP+ autophagosome vesicle number per cell in human H4 cells at 4.5 uM after 24 hrs by high throughput fluorescence microscopy relative to control; type: functional; outline: as §2
H4 [6] = assay: Decrease in FYVE-RFP+ vesicle intensity per cell in human H4 cells after 2 hrs relative to control; type: functional; set-up: concentration or dose not given beside the values; outline: as §1
H4 [7] = assay: Increase in long-lived protein degradation in human H4 cells after 2 hrs relative to control; type: functional; set-up: concentration or dose not given beside the values
H4 [8] = assay: Increase in long-lived protein degradation in human H4 cells after 4 hrs relative to control; type: functional; set-up: concentration or dose not given beside the values
H4 [9] = assay: Increase in long-lived protein degradation in human H4 cells after 24 hrs relative to control; type: functional; set-up: concentration or dose not given beside the values
H4 [10] = assay: Decrease in FYVE-RFP+ vesicle intensity per cell in human H4 cells after 4 hrs relative to control; type: functional; set-up: concentration or dose not given beside the values; outline: as §1
H4 [11] = assay: Increase in light chain 3-GFP+ autophagosome vesicle area per cell in human H4 cells at 4.5 uM after 24 hrs by high throughput fluorescence microscopy relative to control; type: functional
Outline: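 H4 cells stably expressing LC3-GFP, seeded in 96-well plates and exposed to compound for 24 h; screening concentrations were 3–12 μM, with rapamycin 0.22 μM and bafilomycin A1 0.40 μM. Cells fixed in 4% paraformaldehyde and stained with 3 μg/ml DAPI. Number, size and intensity of LC3-GFP spots measured by high-throughput fluorescence microscopy and expressed as percent of DMSO-treated wells. Rapamycin was the positive control. Triplicate wells, mean ± SD; experiments repeated three times.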

H4 [12] = assay: Effect on FYVE-RFP+ vesicle intensity per cell in human H4 cells after 4 hrs relative to control; type: functional; set-up: concentration or dose not given beside the values; outline: as §1
H4 [13] = assay: Induction of light chain 3-GFP level in human H4 cells at 5.0 uM after 24 hrs by high throughput fluorescence microscopy relative to control; type: functional
Outline: (§3)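 H4 cells stably expressing LC3-GFP, kept in DMEM/10% FBS at 37°C, 5% CO2, were seeded in 96-well plates and exposed to compound for 24 h. Cells were then fixed in 4% paraformaldehyde and stained with 3 μg/ml DAPI. Automated fluorescence microscopy scored the number, size and intensity of LC3-GFP spots. Values are percent of DMSO wells, in triplicate, mean ± SD. Rapamycin served as positive control.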

H4 [14] = assay: Increase in ratio of light chain 3 subunit 2 to light chain 3 subunit 1 in human H4 cells at 4.9 uM after 4 hrs by Western blot; type: functional, cell-based
Outline: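 H4 cells were exposed to compound for 4 h, then lysed. Lysates were blotted with anti-LC3 antibody, with actin as loading control, and the LC3II/LC3I band ratio was taken.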

H4 [15] = assay: Reduction of poly(Q) level in human H4 cells expressing EGFP-Q79-HA after 24 hrs; type: functional, cell-based
Outline: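 H4 cells were transiently transfected with an EGFP-Q79-HA expression vector. The medium was replaced 6 h after transfection and compounds were added. Poly(Q) was detected with anti-HA antibody.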

H4 [16] = assay: Increase in light chain 3-GFP+ autophagosome vesicle intensity per cell in human H4 cells at 4.9 uM after 24 hrs by high throughput fluorescence microscopy relative to control; type: functional
Outline: (§4)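 H4 cells stably expressing LC3-GFP, seeded in 96-well plates and exposed to compound for 24 h; fixed in 4% paraformaldehyde, nuclei stained with 3 μg/ml DAPI. Automated fluorescence microscopy scored number, size and intensity of LC3-GFP spots; values expressed relative to DMSO-treated wells, rapamycin positive control. Triplicate wells, mean ± SD; experiments repeated three times.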

H4 [17] = assay: Effect on FYVE-RFP+ vesicle intensity per cell in human H4 cells after 8 hrs relative to control; type: functional; set-up: concentration or dose not given beside the values; outline: as §1
H4 [18] = assay: Increase in light chain 3-GFP+ autophagosome vesicle number per cell in human H4 cells at 4.9 uM after 24 hrs by high throughput fluorescence microscopy relative to control; type: functional; outline: as §3
H4 [19] = assay: Induction of light chain 3-GFP level in human H4 cells at 4.9 uM after 24 hrs by high throughput fluorescence microscopy relative to control; type: functional; outline: as §3
[20] = biological target: T1, Serine/threonine-protein kinase mTOR (Homo sapiens, UniProt P42345); assay: Effect on mTOR phosphorylation in human H4 cells at 4.9 uM after 4 hrs; type: cell-based
Outline: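 H4 cells treated with compound for 4 h; lysates analysed by Western blot using anti-phospho/non-phospho mTOR antibody, with actin as loading control; rapamycin used for comparison. Cells grown in DMEM with 10% FBS, penicillin/streptomycin, 2 mM L-glutamine at 37°C, 5% CO2.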

H4 [21] = assay: Effect on FYVE-RFP+ vesicle intensity per cell in human H4 cells after 2 hrs relative to control; type: functional; set-up: concentration or dose not given beside the values; outline: as §1
H4 [22] = assay: Increase in light chain 3-GFP+ autophagosome vesicle number per cell in human H4 cells at 3.9 uM after 24 hrs by high throughput fluorescence microscopy relative to control; type: functional; outline: as §3
H4 [23] = assay: Increase in FYVE-RFP+ vesicle intensity per cell in human H4 cells after 2 hrs relative to control; type: functional; set-up: concentration or dose not given beside the values; outline: as §1
H4 [24] = assay: Increase in light chain 3-GFP+ autophagosome vesicle area per cell in human H4 cells at 3.9 uM after 24 hrs by high throughput fluorescence microscopy relative to control; type: functional; outline: as §4
H4 [25] = assay: Increase in FYVE-RFP+ vesicle intensity per cell in human H4 cells after 8 hrs relative to control; type: functional; set-up: concentration or dose not given beside the values; outline: as §1
[26] = biological target: T1, Serine/threonine-protein kinase mTOR; assay: Effect on mTOR phosphorylation in human H4 cells at 3.9 uM after 4 hrs; type: cell-based
Outline: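 H4 cells exposed to compound for 4 h. Lysates analysed by Western blot with anti-phospho and anti-total mTOR antibodies, with actin as loading control. Rapamycin served as reference.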

H4 [27] = assay: Induction of light chain 3-GFP level in human H4 cells at 3.9 uM after 24 hrs by high throughput fluorescence microscopy relative to control; type: functional; outline: as §3
H4 [28] = assay: Increase in light chain 3-GFP+ autophagosome vesicle intensity per cell in human H4 cells at 3.9 uM after 24 hrs by high throughput fluorescence microscopy relative to control; type: functional; outline: as §4
H4 [29] = assay: Increase in FYVE-RFP+ vesicle intensity per cell in human H4 cells after 4 hrs relative to control; type: functional; set-up: concentration or dose not given beside the values; outline: as §1
H4 [30] = assay: Increase in ratio of light chain 3 subunit 2 to light chain 3 subunit 1 in human H4 cells at 3.9 uM after 4 hrs by Western blot; type: functional, cell-based
Outline: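 H4 cells were treated with each compound for 4 h, then lysed. Lysates were immunoblotted with anti-LC3 antibody, with actin as loading control. LC3II and LC3I bands were compared as an LC3II/LC3I ratio.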

COC1=C2C[C@@H](C)C[C@H](OC)[C@H](O)[C@@H](C)/C=C(\C)[C@H](OC(N)=O)[C@@H](OC)/C=C\C=C(/C)C(=O)NC(=CC1=O)C2=O [GELDANAMYCIN]
Activity (H4 [1]): 39.26%
Activity (H4 [2]): 87.25%
Activity (H4 [3]): 81.41%
Activity (H4 [4]): 546.8%
Activity (H4 [5]): 313.52%
Activity (H4 [6]): 35.18%
Activity (H4 [7]): 74.67%
Activity (H4 [8]): 87.795%
Activity (H4 [9]): 72.93%
Activity (H4 [10]): 41.33%
Activity (H4 [11]): 398.91%

CN(C)C(=O)C(CCN1CCC(O)(c2ccc(Cl)cc2)CC1)(c1ccccc1)c1ccccc1 [LOPERAMIDE]
Activity (H4 [2]): 78.7%
Activity (H4 [12]): 123.62%
Activity (H4 [13]): 339.4%
Activity (H4 [14]): Active
Activity (H4 [15]): Dose-dependent effect
Activity (H4 [16]): 666.5%
Activity (H4 [7]): 122.1%
Activity (H4 [17]): 95.7%
Activity (H4 [18]): 235.49%
Activity (H4 [8]): 125.21%
Activity (H4 [9]): 139.19%
Activity (H4 [19]): 126.76%
Activity [20]: inactive
Activity (H4 [21]): 115.39%

COC(=O)C1=C(C)NC(C)=C(C(=O)OCCCN2CCC(c3ccccc3)(c3ccccc3)CC2)[C@H]1c1cccc([N+](=O)[O-])c1 [NIGULDIPINE]
Activity (H4 [2]): 71.65%
Activity (H4 [22]): 282.89%
Activity (H4 [23]): 147.18%
Activity (H4 [24]): 405.33%
Activity (H4 [25]): 125.53%
Activity [26]: inactive
Activity (H4 [27]): 132.78%
Activity (H4 [15]): Dose-dependent effect
Activity (H4 [28]): 777.92%
Activity (H4 [7]): 107.42%
Activity (H4 [8]): 105.68%
Activity (H4 [9]): 117.85%
Activity (H4 [29]): 148.26%
Activity (H4 [30]): Active
